# From ChEMBL document CHEMBL4732226, “Discovery of a potent G-protein-coupled receptor 119 agonist for the treatment of type 2 diabetes” (Bioorg Med Chem, 2021)
# The source made the active and inactive calls. The rule behind the calls is not given here.
# Assays:
# [1] = Toxicity in male Wistar rat assessed as ratio of heart to body weight at 200 mg/kg, po after 28 days (reference value: 0.333 +/- 0.036); format: organism-based; details: in vivo, 672 h, time 28 day
# [2] = Toxicity in male Wistar rat assessed as AST level at 400 mg/kg, po after 28 days (reference value: 119.4 +/- 9.3 U/L); format: organism-based; details: in vivo, 672 h, time 28 day
# [3] = Toxicity in male Wistar rat assessed as ratio of heart to body weight at 100 mg/kg, po after 28 days (reference value: 0.333 +/- 0.036); format: organism-based; details: in vivo, 672 h, time 28 day
# [4] = Toxicity in male Wistar rat assessed as AST level at 100 mg/kg, po after 28 days (reference value: 119.4 +/- 9.3 U/L); format: organism-based; details: in vivo, 672 h, time 28 day
# [5] = Toxicity in male Wistar rat assessed as ratio of kidney to body weight at 400 mg/kg, po after 28 days (reference value: 0.787 +/- 0.078); format: organism-based; details: in vivo, 672 h, time 28 day
# [6] = Toxicity in female Wistar rat assessed as AST level at 400 mg/kg, po after 28 days (reference value: 128.84 +/- 21.42 U/L); format: organism-based; details: in vivo, 672 h, time 28 day
# [7] = AUC(0 to infinity) in Beagle dog at 10 mg/kg, po up to 24 hrs; format: ADME, organism-based, Canis lupus familiaris; parameters: route oral, dose 10 mg/kg, time <=24; details: in vivo
# How it was run: (§1)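 Single oral dose at 10 mg/kg given to male Wistar rats and to Beagle dogs; bioavailability also determined in both species.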
# Rattus norvegicus = assay: Antidiabetic activity in Sprague-Dawley rat assessed as reduction in HFD-induced body weigh gain at 25 to 50 mg/kg/day, po for 28 days; format: functional, organism-based; details: dose 25-50 mg/kg/day, time 28.0 day
# How it was run: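 Male SD rats were fed high-fat diet for 12 weeks, with a normal-chow group alongside, then split into 4 treatment groups. Oral dosing at 25 or 50 mg/kg/day for 28 days in PG450/Tween 80/0.1% Na-CMC (5:5:90). Body weight recorded daily.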
# [8] = Toxicity in male Wistar rat assessed as ratio of spleen to body weight at 400 mg/kg, po after 28 days (reference value: 0.206 +/- 0.026); format: organism-based; details: in vivo, 672 h, time 28 day
# [9] = Toxicity in male Wistar rat assessed as ALP level at 400 mg/kg, po after 28 days (reference value: 174.77 +/- 25.42 U/L); format: organism-based; details: in vivo, 672 h, time 28 day
# [10] = Toxicity in female Wistar rat assessed as ratio of adrenals to body weight at 400 mg/kg, po after 28 days (reference value: 0.045 +/- 0.007); format: organism-based; details: in vivo, 672 h, time 28 day
# [11] = Toxicity in female Wistar rat assessed as ratio of liver to body weight at 100 mg/kg, po after 28 days (reference value: 3.219 +/- 0.221); format: organism-based; details: in vivo, 672 h, time 28 day
# [12] = Toxicity in male Wistar rat assessed as ALT level at 400 mg/kg, po after 28 days (reference value: 30.47 +/- 2.63 U/L); format: organism-based; details: in vivo, 672 h, time 28 day
# [13] = Toxicity in male Wistar rat assessed as ratio of testes to body weight at 100 mg/kg, po after 28 days (reference value: 1.248 +/- 0.073); format: organism-based; details: in vivo, 672 h, time 28 day
# [14] = Toxicity in male Wistar rat assessed as urea level at 100 mg/kg, po after 28 days (reference value: 58.14 +/- 9.13 mg/dl); format: organism-based; details: in vivo, 672 h, time 28 day
# [15] = Toxicity in male Wistar rat assessed as globulin level at 100 mg/kg, po after 28 days (reference value: 2.62 +/- 0.12 g/dl); format: organism-based; details: in vivo, 672 h, time 28 day
# [16] = Toxicity in female Wistar rat assessed as AST level at 200 mg/kg, po after 28 days (reference value: 128.84 +/- 21.42 U/L); format: organism-based; details: in vivo, 672 h, time 28 day
# [17] = Toxicity in male Wistar rat assessed as AST level at 200 mg/kg, po after 28 days (reference value: 119.4 +/- 9.3 U/L); format: organism-based; details: in vivo, 672 h, time 28 day
# Mus musculus [18] = assay: Antidiabetic activity in glucose-stimulated […] mouse assessed as reduction in blood glucose level at 50 mg/kg, po pretreated for 30 mins followed by glucose-stimulation and measured up to 120 mins by OGTT method relative to control; format: functional; parameters: scale not given: the % may be the effect or the level left; details: 0.5 h
# How it was run: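 C57 mice aged 6–8 weeks were grouped by non-fasting glucose and fasted overnight. Single oral dose of 50 mg/kg; 30 min later basal bleed and oral glucose 3 g/kg. Serum glucose taken at 20, 40, 60 and 120 min. Change in glucose AUC calculated.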
# Mus musculus [19] = assay: Antidiabetic activity in glucose-stimulated db/db mouse assessed as increase in glucose dependent insulin secretion at 50 mg/kg, po after 10 to 30 mins; format: functional, organism-based; details: time 10-30 min
# [20] = Toxicity in male Wistar rat assessed as ratio of testes to body weight at 400 mg/kg, po after 28 days (reference value: 1.248 +/- 0.073); format: organism-based; details: in vivo, 672 h, time 28 day
# [21] = Toxicity in female Wistar rat assessed as creatinine level at 400 mg/kg, po after 28 days (reference value: 0.6 +/- 0.04 mg/dl); format: organism-based; details: in vivo, 672 h, time 28 day
# [22] = AUC(0 to t) in Wistar rat at 10 mg/kg, po up to 24 hrs; format: ADME, organism-based; parameters: route oral, dose 10 mg/kg, time <=24; details: in vivo; how it was run: as §1
# [23] = Toxicity in male Wistar rat assessed as ratio of kidney to body weight at 100 mg/kg, po after 28 days (reference value: 0.787 +/- 0.078); format: organism-based; details: in vivo, 672 h, time 28 day
# [24] = Toxicity in male Wistar rat assessed as ratio of testes to body weight at 200 mg/kg, po after 28 days (reference value: 1.248 +/- 0.073); format: organism-based; details: in vivo, 672 h, time 28 day
# [25] = Toxicity in female Wistar rat assessed as ALP level at 200 mg/kg, po after 28 days (reference value: 100.14 +/- 21.98 U/L); format: organism-based; details: in vivo, 672 h, time 28 day
# [26] = Half life in Sprague-Dawley rat at 25 mg/kg, po up to 24 hrs; format: ADME, organism-based; details: in vivo
# How it was run: (§2)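 Male SD rats fasted overnight, water ad libitum, fed 4 h after dosing. Single oral gavage of 25 mg/kg as a homogeneous suspension in 0.5% Tween 80 in 0.5% Na-CMC. Blood drawn into Na-heparin tubes at 0.25, 0.5, 1, 2, 4, 6, 8 and 24 h; plasma stored at -70°C. Parameters by non-compartmental analysis, with C0 taken as zero and BLQ samples set to zero.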
# [27] = Toxicity in female Wistar rat assessed as change in survival at 100 to 400 mg/kg, po after 28 days; format: organism-based; details: in vivo, 672 h, dose 100-400 mg/kg, time 28 day
# How it was run: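 Repeated-dose oral toxicity by gavage in Wistar rats, 10 males and 10 females per group, given 100, 200 or 400 mg/kg once daily for 28 days. Endpoints were clinical signs, mortality, neurobehaviour, food intake, ophthalmic examination and body weight. Animals were sacrificed on day 29 for blood biochemistry, organ-to-body weight ratios and histopathology.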
# [28] = Half life in Wistar rat at 10 mg/kg, po up to 24 hrs; format: ADME, organism-based; details: in vivo; how it was run: as §1
# [29] = Toxicity in female Wistar rat assessed as ratio of spleen to body weight at 400 mg/kg, po after 28 days (reference value: 0.244 +/- 0.032); format: organism-based; details: in vivo, 672 h, time 28 day
# [30] = AUC(0 to t) in Beagle dog at 10 mg/kg, po up to 24 hrs; format: ADME, organism-based, Canis lupus familiaris; parameters: route oral, dose 10 mg/kg, time <=24; details: in vivo; how it was run: as §1
# [31] = AUC(0 to infinity) in Sprague-Dawley rat at 25 mg/kg, po up to 24 hrs; format: ADME, organism-based; parameters: route oral, dose 25 mg/kg, time <=24; details: in vivo; how it was run: as §2
compound,measurement,setting,value
Cc1c(Oc2cccc(/C=C3\SC(=O)NC3=O)c2)ncnc1OC1CCN(C(=O)OC(C)(C)C)CC1,Ratio,[1],0.363
same,Activity,[2],116.36 U/L
same,Ratio,[3],0.347
same,Activity,[4],114.13 U/L
same,Ratio,[5],0.845
same,Activity,[6],123.93 U/L
same,AUC(0-inf),[7],15200 ng·h/mL
same,Activity,Rattus norvegicus,inactive
same,Ratio,[8],0.211
same,Activity,[9],177.44 U/L
same,Ratio,[10],0.042
same,Ratio,[11],3.243
same,Activity,[12],29.6 U/L
same,Ratio,[13],1.228
same,Activity,[14],55.36 mg/dL
same,Activity,[15],2.5 g/dL
same,Activity,[16],128.19 U/L
same,Activity,[17],116.98 U/L
same,Activity,Mus musculus [18],32.4%
same,Activity,Mus musculus [19],Active
same,Ratio,[20],1.23
same,Activity,[21],0.6 mg/dL
same,AUC(0-t) at 24 h,[22],1770 ng·h/mL
same,Ratio,[23],0.831
same,Ratio,[24],1.289
same,Activity,[25],91.73 U/L
same,half-life,[26],3.09 h
same,Activity,[27],Non-Toxic
same,half-life,[28],12.3 h
same,Ratio,[29],0.228
same,AUC(0-t) at 24 h,[30],14900 ng·h/mL
same,AUC(0-inf),[31],19700 ng·h/mL
